Experimental data as given in article PMC6061410 (Clinical Drug Investigation, 2018).

What was measured:
healthy young subjects = experiment: Safety and tolerability; format: in vivo, human
Method in brief: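 Adverse events were recorded by system organ class and preferred term in 12 healthy young subjects. Each received single fasted 25-mg doses in the morning and evening, open-label crossover, washout ≥11 days. Baselines were the last measurements before the morning dose and before the evening dose.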

Intrinsic solubility = format: physicochemical
[1] = Pharmacokinetics of 25-mg single morning or evening dose, part 2; format: in vivo, human
Method in brief: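 Open-label two-period crossover in 12 healthy young subjects. Each took single fasted 25-mg doses, morning and evening, separated by a washout of at least 11 days. Blood was sampled pre-dose to 96 h and measured by LC-MS/MS. AUC0–tz, AUC0–∞ and Cmax were given as adjusted gMeans with evening/morning ratio and 90% CI. tmax was given as median (range).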

[2] = Pharmacokinetics after single and multiple doses, part 1; format: in vivo, human; conditions: for AUCτ,ss,norm / Cmax,ss,norm / AUC0–24,norm / Cmax,norm / AUC(0-t) / AUC / Cmax: gMean (%CV); for AUC(0-t) / AUC / Cmax / Tmax: human, plasma, oral; for AUC: AUCτ,ss; for Tmax: median and range (minimum, maximum)
Method in brief: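 Randomised 3:1 double-blind placebo-controlled groups (9 active, 3 placebo) of healthy young or elderly subjects took 5- or 25-mg tablets. Dosing was a single dose on day 1, QD or BID for 10 days from day 4, and a single dose on day 14. Fasted on days 1 and 14. Blood was sampled through day 23 and urine after first and last doses (QD only). Plasma/urine LC-MS/MS used a seven-point calibration. Geometric mean (%CV) values were reported.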

[3] = elderly, 25 mg QD, multiple dose
[4] = elderly, 50 mg QD, multiple dose

SMILES: C[C@@H](Oc1ccc(S(C)(=O)=O)cc1C(=O)N1C[C@@H]2C[C@]2(c2cc(C(F)(F)F)on2)C1)C(F)(F)F [BI 425809]
- changes in laboratory parameters, vital signs, 12-lead ECG, examinations, suicidality, oxygen saturation, VAS (healthy young subjects; part 2, single 25 mg doses): No clinically relevant changes
- serious AEs (healthy young subjects; part 2, single 25 mg doses): No serious AEs were reported
- Dizziness (healthy young subjects; young, part 2, 25 mg QD): 0 (–) n (%)
- Eye disorders (healthy young subjects; young, part 2, 25 mg QD): 0 (–) n (%)
- Gastrointestinal disorders (healthy young subjects; young, part 2, 25 mg QD): 0 (–) n (%)
- General disorders and administration site conditions (healthy young subjects; young, part 2, 25 mg QD): 0 n (%)
- Headache (healthy young subjects; young, part 2, 25 mg QD): 1 (8.3) n (%)
- Infections and infestations (healthy young subjects; young, part 2, 25 mg QD): 1 (8.3) n (%)
- Insomnia (healthy young subjects; young, part 2, 25 mg QD): 0 (–) n (%)
- Musculoskeletal and connective tissue disorders (healthy young subjects; young, part 2, 25 mg QD): 0 (–) n (%)
- Nasopharyngitis (healthy young subjects; young, part 2, 25 mg QD): 1 (8.3) n (%)
- Nervous system disorder (healthy young subjects; young, part 2, 25 mg QD): 1 (8.3) n (%)
- Ocular discomfort (healthy young subjects; young, part 2, 25 mg QD): 0 (–) n (%)
- Psychiatric disorders (healthy young subjects; young, part 2, 25 mg QD): 0 (–) n (%)
- Subjects with AEs leading to study discontinuation (healthy young subjects; young, part 2, 25 mg QD): 0 (–) n (%)
- Subjects with investigator-defined drug-related AEs (healthy young subjects; young, part 2, 25 mg QD): 0 (–) n (%)
- Total with AEs (healthy young subjects; young, part 2, 25 mg QD): 2 (16.7) n (%)
- Vision blurred (healthy young subjects; young, part 2, 25 mg QD): 0 (–) n (%)
- intrinsic solubility (Intrinsic solubility): low intrinsic solubility
- AUC0–tz, adjusted gMean ratio evening/morning (90% CI) ([1]; 25 mg single dose): 120 (107–135) %
- AUC0–∞, adjusted gMean ratio evening/morning (90% CI) ([1]; 25 mg single dose): 118 (104–134) %
- Cmax, adjusted gMean ratio evening/morning (90% CI) ([1]; 25 mg single dose): 115 (98.1–136) %
- higher gMean Cmax, evening compared with morning administration ([1]; 25 mg single dose, 90% CI 98.1–136): 15%
- higher AUC0–tz, evening compared with morning administration ([1]; 25 mg single dose, 90% CI 107–135): 20%
- AUC0–tz, adjusted gMean ([1]; 25 mg single evening dose, fasted): 8.41 µM·h
- higher exposure, evening compared with morning ([1]; 25-mg tablet): 15–20%
- AUC(0-t) ([1]; human, plasma, oral, 25 mg): 7 µM·h
- Tmax ([1]; human, plasma, oral, 25 mg): 4.5 h
- AUC(0-inf) ([1]; human, plasma, oral, 25 mg, AUC0–∞, adjusted gMean, 25 mg single morning dose, fasted): 8.77 µM·h
- Cmax ([1]; human, plasma, oral, 25 mg, Cmax, adjusted gMean, 25 mg single morning dose, fasted): 241 nM
- dose proportionality of exposure parameters (Cmax, AUC0–24, Cmax,ss and AUCτ,ss) ([2]; 10 and 25 mg, tablet): dose proportionality was observed
- linearity index ([2]; QD groups): ~1
- time to steady state after the start of multiple dosing ([2]; all treatment groups): 2 to 6 days
- dose proportionality of exposure ([2]; doses of ≥ 50 mg, tablet): clearly less than dose proportional
- AUCτ,ss,norm [2, 3]: 439 (11.6) nmol·h/L/mg
- Cmax,ss,norm [2, 3]: 24.7 (10.9) nmol/L/mg
- AUC0–24,norm ([2]; elderly, 25 mg QD, single dose): 139 (18.5) nmol·h/L/mg
- Cmax,norm ([2]; elderly, 25 mg QD, single dose): 9.4 (18.7) nmol/L/mg
- AUCτ,ss,norm [2, 4]: 278 (30.8) nmol·h/L/mg
- Cmax,ss,norm [2, 4]: 16.0 (25.0) nmol/L/mg
- AUC0–24,norm ([2]; elderly, 50 mg QD, single dose): 112 (17.9) nmol·h/L/mg
- Cmax,norm ([2]; elderly, 50 mg QD, single dose): 7.43 (25.9) nmol/L/mg
- AUC(0-t) ([2]; 10 mg, AUC0–24, young, 10 mg QD, single dose): 1.41 µM·h
- AUC ([2]; 10 mg, young, 10 mg QD, multiple dose): 3.87 µM·h
- Cmax ([2]; 10 mg, Cmax, young, 10 mg QD, single dose): 109 nM
- Tmax ([2]; 10 mg, tmax,ss, young, 10 mg QD, multiple dose): 4.5 h
- AUC(0-t) ([2]; 25 mg, AUC0–24, elderly, 25 mg QD, single dose): 3.46 µM·h
- AUC(0-t) ([2]; 25 mg, AUC0–24, young, 25 mg QD, single dose): 3.72 µM·h
- AUC ([2]; 25 mg, elderly, 25 mg QD, multiple dose): 11 µM·h
- AUC ([2]; 25 mg, young, 25 mg QD, multiple dose): 10.6 µM·h
- Cmax ([2]; 25 mg, Cmax, elderly, 25 mg QD, single dose): 235 nM
- Cmax ([2]; 25 mg, Cmax, young, 25 mg QD, single dose): 278 nM
- Cmax ([2]; 25 mg, Cmax,ss, elderly, 25 mg QD, multiple dose): 618 nM
- Cmax ([2]; 25 mg, Cmax,ss, young, 25 mg QD, multiple dose): 582 nM
- Tmax ([2]; 25 mg, tmax, elderly, 25 mg QD, single dose): 3.5 h
- Tmax ([2]; 25 mg, tmax, young, 25 mg QD, single dose): 4.5 h
- Tmax ([2]; 25 mg, tmax,ss, elderly, 25 mg QD, multiple dose): 3 h
- Tmax ([2]; 25 mg, tmax,ss, young, 25 mg QD, multiple dose): 3.75 h
- AUC(0-t) ([2]; 50 mg, AUC0–24, elderly, 50 mg QD, single dose): 5.62 µM·h
- AUC(0-t) ([2]; 50 mg, AUC0–24, young, 50 mg QD, single dose): 6.02 µM·h
- AUC ([2]; 50 mg, elderly, 50 mg QD, multiple dose): 13.9 µM·h
- AUC ([2]; 50 mg, young, 50 mg QD, multiple dose): 14.2 µM·h
- Cmax ([2]; 50 mg, Cmax, elderly, 50 mg QD, single dose): 371 nM
